Data on 1 compound can be found in ChEMBL document CHEMBL4350999, “Enhanced tumor retention of NTSR1-targeted agents by employing a hydrophilic cysteine cathepsin inhibitor” (Eur J Med Chem, 2019).

Experiment [1] addresses T1, Cathepsin B (Homo sapiens, UniProt P07858). Kind of experiment: Inhibition of human liver cathepsin B assessed as inhibition constant using Z-Arg-Arg-AMC as substrate measured every 5 mins for 1 hr by fluorescence assay.
In experiment [2] the target is T1, Cathepsin B. Kind of experiment: Inhibition of human liver cathepsin B assessed as second order rate constant using Z-Arg-Arg-AMC as substrate measured every 5 mins for 1 hr by fluorescence assay. A digest of the protocol:
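Human liver cathepsin B, 2 nM final, in 0.1 M phosphate pH 5.8 (1 mM EDTA, 2.7 mM DTT, 0.03% Brij35). Enzyme mixed with conjugate (1–500 nM final), then Z-Arg-Arg-AMC added (800 μM final); 37 °C. […] Biological triplicate.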

For experiment [3], the target named is T1, Cathepsin B. Nature of the experiment: Inhibition of human liver cathepsin B assessed as pseudo Michaelis-Menten constant at 10 nM using varying levels of Z-Arg-Arg-AMC as substrate measured every 5 mins for 1 hr by fluorescence assay.

Activity calls are given as the source filed them. No cut-off for these calls is given here.

For `CC(C)C[C@H](NC(=O)CCC(=O)O)C(=O)N[C@@H](CCCNC(=N)N)C(=O)NCCN=[N+]=[N-]`, the inhibition result on Cathepsin B [1] and on Cathepsin B [2] was “inactive” each time. Besides, the K on Cathepsin B [3] is 185 µM.
